According to PMC7941041 (Biochemistry and Biophysics Reports, 2021):
Square brackets hold non-standard residues; d marks the D form. pS = N[C@@H](COP(=O)(O)O)C(=O)O

B1: GKAP repeat 5 peptide (peptide)
peptide: Ac-MPGCFRMR-NH2
B2: long stargazin peptide pStg(long) (peptide)
peptide: Ac-RIPSYRYRYQRRSRSSSRSTE-NH2
B3: GKAP repeat 4 peptide (peptide)
peptide: Ac-TSPKFRSR-NH2
B4: stargazin peptide pStg(wt) (peptide)
peptide: Ac-RIPSYRYR-NH2
B5: long GKAP repeat 4 peptide (peptide)
peptide: Ac-TSPKFRSRNESYMRAMST-NH2
B6: phosphorylated stargazin peptide pStg(phos) (peptide)
peptide: Ac-RIP[pS]YRYR-NH2
SMILES: CC[C@H](C)[C@H](NC(=O)[C@H](CCCNC(=N)N)NC(C)=O)C(=O)N1CCC[C@H]1C(=O)N[C@@H](COP(=O)(O)O)C(=O)N[C@@H](Cc1ccc(O)cc1)C(=O)N[C@@H](CCCNC(=N)N)C(=O)N[C@@H](Cc1ccc(O)cc1)C(=O)N[C@@H](CCCNC(=N)N)C(N)=O

Tests used:
[1] = biological target: T1, hArc-NL (residues 207–277) (Homo sapiens, UniProt Q7LC44); test: ITC analysis of peptide binding to hArc-NL; settings: 20 mM Tris-HCl pH 7.4, 150 mM NaCl, +25 °C, one-site binding model
T1 sequence (Q7LC44 207-277): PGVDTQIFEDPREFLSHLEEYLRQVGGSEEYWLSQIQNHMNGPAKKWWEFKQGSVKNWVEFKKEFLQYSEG
In short: (§1)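 Human Arc constructs carried a cleavable His-MBP tag and were expressed in E. coli BL21 with IPTG induction at +30 °C. They were purified by Ni-NTA and size-exclusion chromatography, and TEV cleavage left an N-terminal GAMG. Peptides were N-acetylated and C-amidated. Peptide (2.5–5.0 mM) was titrated into the cell containing protein (0.25–0.5 mM).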

[2] = biological target: T2, hArc-CT (residues 206–396, containing both lobes) (Homo sapiens, UniProt Q7LC44); test: ITC analysis of peptide binding to hArc-CT; settings: 20 mM Tris-HCl pH 7.4, 150 mM NaCl, +25 °C, one-site binding model
T2 sequence (Q7LC44 206-396): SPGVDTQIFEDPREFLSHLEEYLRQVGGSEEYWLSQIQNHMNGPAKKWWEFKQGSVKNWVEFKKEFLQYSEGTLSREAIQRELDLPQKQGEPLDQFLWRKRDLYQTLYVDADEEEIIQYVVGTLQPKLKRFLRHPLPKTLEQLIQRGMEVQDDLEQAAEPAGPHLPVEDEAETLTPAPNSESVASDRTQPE
In short: as §1

[3] = biological target: T3, human Arc N-lobe (hArc-NL, residues 207–277) (human, UniProt Q7LC44 207-277); test: ITC
T3 sequence: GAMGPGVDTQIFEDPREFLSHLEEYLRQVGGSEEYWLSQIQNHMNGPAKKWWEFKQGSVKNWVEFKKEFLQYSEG

[4] = biological target: T4, human Arc C-terminal domain (hArc-CT, residues 206–396, containing both lobes) (human, UniProt Q7LC44 206-396); test: ITC
T4 sequence: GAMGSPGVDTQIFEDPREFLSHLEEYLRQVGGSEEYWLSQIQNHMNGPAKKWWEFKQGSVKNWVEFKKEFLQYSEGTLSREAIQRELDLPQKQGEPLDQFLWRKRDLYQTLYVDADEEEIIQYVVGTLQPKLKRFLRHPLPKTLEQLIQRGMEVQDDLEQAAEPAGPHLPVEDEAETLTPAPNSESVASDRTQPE

Molecule	-TΔS [1]	ΔH [1]	-TΔS [2]	ΔH [2]	Kd [3]	dH [3]	Kd [4]	dH [4]
Ac-RIPSYRYR-NH2 [pStg(wt)]	+7.0 kcal/mol/°	-13.1 ± 0.1 kcal/mol	+6.4 kcal/mol/°	-12.0 ± 0.2 kcal/mol	–	–	–	–
Ac-TSPKFRSR-NH2 [GKAP-R4]	+6.6 kcal/mol/°	-10.9 ± 0.4 kcal/mol	+2.5 kcal/mol/°	-6.8 ± 0.1 kcal/mol	–	–	–	–
Ac-MPGCFRMR-NH2 [GKAP-R5]	+4.7 kcal/mol/°	-8.2 ± 0.3 kcal/mol	–	–	–	–	–	–
Ac-TSPKFRSRNESYMRAMST-NH2 [GKAP-R4(long)]	+3.1 kcal/mol/°	-7.2 ± 0.2 kcal/mol	+2.2 kcal/mol/°	-6.8 ± 0.2 kcal/mol	–	–	–	–
Ac-RIPSYRYRYQRRSRSSSRSTE-NH2 [pStg(long)]	–	–	+14.0 kcal/mol/°	-20.2 ± 0.2 kcal/mol	–	–	–	–
B1	–	–	–	–	2390 ± 314 µM	-8.2 ± 0.3 kcal/mol	–	–
B2	–	–	–	–	–	–	26.4 ± 1.2 µM	-20.2 ± 0.2 kcal/mol
B3	–	–	–	–	714 ± 19 µM	-10.9 ± 0.4 kcal/mol	763 ± 10 µM	-6.8 ± 0.1 kcal/mol
B4	–	–	–	–	33.6 ± 1.1 µM	-13.1 ± 0.1 kcal/mol	80 ± 4 µM	-12 ± 0.2 kcal/mol
B5	–	–	–	–	426 ± 12 µM	-7.2 ± 0.2 kcal/mol	391 ± 18 µM	-6.8 ± 0.2 kcal/mol
B6	–	–	–	–	–	-66.5 ± 0.6 kcal/mol	–	–
